Results: ChEMBL document CHEMBL4680104, “Structure-Based Optimization of Small-Molecule Inhibitors for the β-Catenin/B-Cell Lymphoma 9 Protein-Protein Interaction” (J Med Chem, 2018)
The source made the active and inactive calls. The rule behind the calls is not given here.

Experiments:
HCT-116 = assay: Cytotoxicity in human HCT-116 cells assessed as reduction in cell viability incubated for 72 hrs by MTS assay; type: functional, cell-based; conditions: HCT-116, 72 h
Summary of the method: (§1)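 Cells seeded at 5 × 10^3 cells/well, kept overnight at 37 °C, then exposed to inhibitors at various concentrations for 72 h. Viability read with a freshly mixed PMS (0.92 mg/mL) : MTS (2 mg/mL) reagent at 1:19, incubated 3 h at 37 °C, A490 measured. […] Triplicate; mean ± SD.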

SW480 [1] = assay: Cytotoxicity in human SW480 cells assessed as reduction in cell viability incubated for 72 hrs by MTS assay; type: functional, cell-based; conditions: SW480, 72 h; summary of the method: as §1
[2] = target: T1, beta-catenin-B-cell lymphoma 9 protein complex (Homo sapiens, UniProt P35222); assay: Inhibition of protein interaction between C-terminal 6x-histidine tagged full-length beta-catenin (1 to 781 residues) (unknown origin)/N-terminal biotinylated human BCL9 ( 350 to 375 residues) incubated for 1 hr by Alpha-screen competitive inhibition assay; type: protein-complex assay
T1 sequence (P35222 whole entry): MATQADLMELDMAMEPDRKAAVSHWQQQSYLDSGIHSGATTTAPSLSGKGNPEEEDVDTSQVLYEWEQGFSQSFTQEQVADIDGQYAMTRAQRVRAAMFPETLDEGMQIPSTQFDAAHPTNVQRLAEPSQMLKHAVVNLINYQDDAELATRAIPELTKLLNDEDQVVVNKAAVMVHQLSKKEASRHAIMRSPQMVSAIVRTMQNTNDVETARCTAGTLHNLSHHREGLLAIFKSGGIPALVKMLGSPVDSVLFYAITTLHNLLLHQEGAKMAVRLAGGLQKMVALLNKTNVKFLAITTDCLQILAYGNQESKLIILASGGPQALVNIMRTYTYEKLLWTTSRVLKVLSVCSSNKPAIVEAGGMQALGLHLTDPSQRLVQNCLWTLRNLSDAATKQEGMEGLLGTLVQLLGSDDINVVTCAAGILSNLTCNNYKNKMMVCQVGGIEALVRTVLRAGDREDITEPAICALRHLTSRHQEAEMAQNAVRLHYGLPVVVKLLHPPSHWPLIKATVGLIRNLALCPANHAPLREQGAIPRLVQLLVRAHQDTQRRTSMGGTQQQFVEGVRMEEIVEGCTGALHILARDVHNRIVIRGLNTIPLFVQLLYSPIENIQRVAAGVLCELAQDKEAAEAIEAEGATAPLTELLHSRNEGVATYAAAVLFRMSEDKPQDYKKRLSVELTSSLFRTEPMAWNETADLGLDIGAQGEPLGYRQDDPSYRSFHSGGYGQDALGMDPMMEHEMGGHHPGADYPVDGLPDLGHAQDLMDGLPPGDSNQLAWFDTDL
T1 sequence (O00512 whole entry): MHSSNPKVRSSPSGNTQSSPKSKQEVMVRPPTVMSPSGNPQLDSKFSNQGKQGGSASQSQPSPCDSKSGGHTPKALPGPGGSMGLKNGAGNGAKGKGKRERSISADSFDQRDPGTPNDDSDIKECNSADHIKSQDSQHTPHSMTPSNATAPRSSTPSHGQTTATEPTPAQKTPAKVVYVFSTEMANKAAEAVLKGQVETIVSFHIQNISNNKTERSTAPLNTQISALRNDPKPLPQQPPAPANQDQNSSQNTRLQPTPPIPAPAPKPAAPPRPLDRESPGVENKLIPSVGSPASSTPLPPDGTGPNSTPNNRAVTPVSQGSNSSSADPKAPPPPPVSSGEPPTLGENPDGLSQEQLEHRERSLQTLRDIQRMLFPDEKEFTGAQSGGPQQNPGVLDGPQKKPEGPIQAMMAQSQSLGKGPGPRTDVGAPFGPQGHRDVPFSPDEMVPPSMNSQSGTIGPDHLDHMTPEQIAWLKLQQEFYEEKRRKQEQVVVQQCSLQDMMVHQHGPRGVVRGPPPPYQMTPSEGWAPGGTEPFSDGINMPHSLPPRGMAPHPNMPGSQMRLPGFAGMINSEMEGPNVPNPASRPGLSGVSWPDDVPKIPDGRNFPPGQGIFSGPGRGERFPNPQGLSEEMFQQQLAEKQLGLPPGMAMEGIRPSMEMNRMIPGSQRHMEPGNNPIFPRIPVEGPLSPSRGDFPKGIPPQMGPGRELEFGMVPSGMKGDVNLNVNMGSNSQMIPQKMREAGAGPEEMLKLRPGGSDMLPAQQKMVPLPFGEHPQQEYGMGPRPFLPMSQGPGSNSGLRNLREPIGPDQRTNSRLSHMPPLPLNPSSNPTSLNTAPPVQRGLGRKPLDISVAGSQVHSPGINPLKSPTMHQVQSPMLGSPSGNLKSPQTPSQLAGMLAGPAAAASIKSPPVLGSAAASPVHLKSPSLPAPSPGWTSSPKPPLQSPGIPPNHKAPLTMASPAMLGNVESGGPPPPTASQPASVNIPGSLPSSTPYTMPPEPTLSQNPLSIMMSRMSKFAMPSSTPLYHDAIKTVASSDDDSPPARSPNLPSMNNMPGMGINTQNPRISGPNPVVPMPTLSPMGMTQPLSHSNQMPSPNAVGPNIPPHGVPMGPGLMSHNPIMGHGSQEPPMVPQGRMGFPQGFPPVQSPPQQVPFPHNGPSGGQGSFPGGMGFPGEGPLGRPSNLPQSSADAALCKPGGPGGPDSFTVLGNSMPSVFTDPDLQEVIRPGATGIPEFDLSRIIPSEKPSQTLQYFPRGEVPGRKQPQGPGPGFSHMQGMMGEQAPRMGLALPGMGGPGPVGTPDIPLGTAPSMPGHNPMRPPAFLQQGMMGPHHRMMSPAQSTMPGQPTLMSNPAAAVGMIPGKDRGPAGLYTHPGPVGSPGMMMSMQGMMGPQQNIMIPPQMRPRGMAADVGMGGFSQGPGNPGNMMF
Summary of the method: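 Full-length β-catenin (residues 1–781) with a C-terminal His6 tag was expressed in E. coli BL21(DE3) after IPTG induction at 20 °C. It was purified by Ni-NTA, anion-exchange and size-exclusion chromatography. For the assay, 40 nM β-catenin was preincubated for 30 min at 4 °C with 5 nM biotinylated BCL9 or 10 nM biotinylated E-cadherin. Inhibitor was then added for 1 h at 4 °C, followed by 10 μg/mL donor and acceptor beads for 1 h at 4 °C. IC50 was obtained by nonlinear fit and converted to Ki by the Nikolovska-Coleska method. Triplicate, mean ± SD.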

SW480 [3] = assay: Cytotoxic activity in human SW480 cells at 800 uM incubated for 4 hrs by LDH release assay; type: cell-based; conditions: sw480, 4 h
Summary of the method: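 SW480 cells were seeded at 2 × 10^4 cells/well and kept overnight at 37 °C. They were then exposed to a range of inhibitor concentrations for 4 h. LDH in the culture supernatant was measured with a diagnostic kit by absorbance at 490 nm. Percent cytotoxicity was calculated from experimental release against maximum release, with background subtracted. Run in triplicate.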

[4] = target: T1, beta-catenin-B-cell lymphoma 9 protein complex; assay: Inhibition of protein interaction between beta-catenin (unknown origin)/BCL9 in human SW480 cells transfected with beta-catenin assessed as reduction in Wnt/beta-catenin transactivation incubated for 24 hrs by Wnt-responsive TOP-Flash luciferase reporter assay; type: cell-based
[5] = Effect on HPRT mRNA expression in human SW480 cells at 10 uM incubated for 24 hrs by qPCR analysis relative to control; type: ADME, cell-based; conditions: read-out: FC
Summary of the method: (§2)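 SW480 cells at 1 × 10^6/mL were treated with inhibitor for 24 h. Total RNA was extracted with TRIzol and cDNA made by first-strand synthesis. SYBR green qPCR used human HPRT primers, with CT values normalised to GAPDH as internal reference. Performed in triplicate.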

[6] = target: T2, beta-catenin-B-cell lymphoma 9 protein complex (Homo sapiens) (UniProt P35222+O00512); assay: Inhibition of protein interaction between beta-catenin (unknown origin)/BCL9 in HEK293 cells transfected with beta-catenin assessed as reduction in Wnt/beta-catenin transactivation incubated for 24 hrs by Wnt-responsive FOP-Flash luciferase reporter assay; type: cell-based
Summary of the method: (§3)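 HEK293 cells were cotransfected using FuGENE6 with 45 ng TOPFlash or FOPFlash reporter, 135 ng pcDNA3.1-β-catenin and 20 ng pCMV-RL normalization reporter. After 24 h in DMEM with 10% FBS at 37 °C, inhibitors or DMSO were added for 24 h. Reporter activity was read with a dual luciferase system, normalized, and compared with DMSO-treated cells. Triplicate.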

[7] = target: T1, beta-catenin-B-cell lymphoma 9 protein complex; assay: Inhibition of protein interaction between beta-catenin (unknown origin)/BCL9 in HEK293 cells transfected with beta-catenin assessed as reduction in Wnt/beta-catenin transactivation incubated for 24 hrs by Wnt-responsive TOP-Flash luciferase reporter assay; type: cell-based; summary of the method: as §3
MDA-MB-231 = assay: Cytotoxicity in human MDA-MB-231 cells assessed as reduction in cell viability incubated for 72 hrs by MTS assay; type: functional, cell-based; conditions: MDA-MB-231, 72 h
Summary of the method: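 Triple-negative breast cancer line seeded at 5 × 10^3 cells/well, held overnight at 37 °C, then exposed to inhibitor over a concentration range for 72 h. Viability read out with a fresh 1:19 mix of PMS (0.92 mg/mL) and MTS (2 mg/mL), incubated 3 h at 37 °C, A490 measured.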

A549 = assay: Cytotoxicity in human A549 cells assessed as reduction in cell viability incubated for 72 hrs by MTS assay; type: functional, cell-based; conditions: A549, 72 h; summary of the method: as §1
[8] = Effect on HPRT mRNA expression in human SW480 cells at 5 uM incubated for 24 hrs by qPCR analysis relative to control; type: ADME, cell-based; conditions: read-out: FC; summary of the method: as §2
[9] = Effect on HPRT mRNA expression in human SW480 cells at 20 uM incubated for 24 hrs by qPCR analysis relative to control; type: ADME, cell-based; conditions: read-out: FC; summary of the method: as §2
[10] = target: T2, beta-catenin-B-cell lymphoma 9 protein complex (Homo sapiens); assay: Inhibition of protein interaction between beta-catenin (unknown origin)/BCL9 in human HEK293 cells transfected with beta-catenin assessed as reduction in Wnt/beta-catenin transactivation incubated for 24 hrs by Wnt-responsive FOP-Flash luciferase reporter assay
[11] = Inhibition of protein interaction between beta-catenin D145A mutant (unknown origin)/N-terminal biotinylated human BCL9 ( 350 to 375 residues) incubated for 1 hr by Alpha-screen competitive inhibition assay
[12] = Inhibition of protein interaction between beta-catenin K181A mutant (unknown origin)/N-terminal biotinylated human BCL9 ( 350 to 375 residues) incubated for 1 hr by Alpha-screen competitive inhibition assay
[13] = Inhibition of protein interaction between beta-catenin D145A/E155A mutant (unknown origin)/N-terminal biotinylated human BCL9 ( 350 to 375 residues) incubated for 1 hr by Alpha-screen competitive inhibition assay

Row | Structure (SMILES) | Ki [2] [µM] | IC50 [4] [µM] | inhibition [6] | IC50 [7] [µM] | inhibition [10] | IC50 (HCT-116) [µM] | IC50 (SW480 [1]) [µM] | Activity (SW480 [3]) | fold induction at 10 µM [5] | IC50 (MDA-MB-231) [µM] | IC50 (A549) [µM] | fold induction at 5 µM [8] | fold induction at 20 µM [9] | Ki [11] [µM] | Ki [12] [µM] | Ki [13] [µM]
1 | Cl.Cl.Fc1ccc(-c2cc(-c3ccc4cc(O[C@H]5CCNC5)c(-c5ccc(F)c(F)c5)cc4n3)ccc2O[C@H]2CCNC2)cc1 |  | 12 | Active | 26 | Active | 9.6 | 3.6 | Non-Toxic | 0.319 | 15 | 23 | 0.369 | 0.0612 |  |  | 
2 | Cl.Cl.O=C(Nc1ccc(O[C@H]2CCNC2)c(-c2cccc(-c3nn[nH]n3)c2)c1)c1ccc(O[C@H]2CCNC2)c(-c2ccc(F)c(F)c2)c1 | 1 |  |  |  |  | 190 | 140 | Non-Toxic |  | 92 | 410 |  |  | 6.5 | 4.9 | 18

More lines, main results first:

Row | Ki [2] [µM] | IC50 [4] [µM] | inhibition [6] | IC50 [7] [µM] | inhibition [10] | Structure (SMILES) | IC50 (HCT-116) [µM] | IC50 (SW480 [1]) [µM] | Activity (SW480 [3]) | fold induction at 10 µM [5] | IC50 (MDA-MB-231) [µM] | IC50 (A549) [µM] | fold induction at 5 µM [8] | fold induction at 20 µM [9] | Ki [11] [µM] | Ki [12] [µM] | Ki [13] [µM]
3 | 3.7 | 391 |  |  |  | Cl.Cl.O=C(O)c1ccc(-c2cc(NC(=O)c3ccc(O[C@H]4CCNC4)c(-c4ccc(F)c(F)c4)c3)ccc2O[C@H]2CCNC2)cc1 | > 400 | > 400 | Non-Toxic |  |  |  |  |  |  |  | 
4 | 12 | > 400 |  |  |  | Cl.Cl.O=C(O)c1ccc(F)c(-c2cc(NC(=O)c3ccc(O[C@H]4CCNC4)c(-c4ccc(F)c(F)c4)c3)ccc2O[C@H]2CCNC2)c1 | > 400 | > 400 | Non-Toxic |  |  |  |  |  |  |  | 
5 | 4.7 |  |  |  |  | Cl.Cl.NC(=O)c1ccc(-c2cc(NC(=O)c3ccc(O[C@H]4CCNC4)c(-c4ccc(F)c(F)c4)c3)ccc2O[C@H]2CCNC2)cc1 |  | 160 | Non-Toxic |  |  |  |  |  |  |  | 
